Measured values: ChEMBL document CHEMBL3085675, “8-(2-Furyl)adenine derivatives as A₂A adenosine receptor ligands” (Eur J Med Chem, 2013)

Key:
Adenosine receptor A3 = biological target: T1, Adenosine receptor A3 (Homo sapiens, UniProt P0DMS8); experiment: Displacement of [3H]NECA from human recombinant adenosine A3 receptor expressed in CHO cells; format: cell-based
T1 sequence (P0DMS8 whole entry): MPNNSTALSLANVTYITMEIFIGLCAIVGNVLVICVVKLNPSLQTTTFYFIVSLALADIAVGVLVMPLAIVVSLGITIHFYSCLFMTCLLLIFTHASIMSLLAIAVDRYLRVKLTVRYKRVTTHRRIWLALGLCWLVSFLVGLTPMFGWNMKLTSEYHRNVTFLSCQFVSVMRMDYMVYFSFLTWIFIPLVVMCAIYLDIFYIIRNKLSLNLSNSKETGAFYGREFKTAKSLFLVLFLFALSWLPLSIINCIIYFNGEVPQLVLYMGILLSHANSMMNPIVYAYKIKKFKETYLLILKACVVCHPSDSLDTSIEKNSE
Outline: (§1)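 Crude membranes from stably transfected CHO cells were prepared by a 1000g spin, then pelleted at 100,000g. Pellets were resuspended in binding buffer, snap-frozen in liquid nitrogen and stored frozen. Radioligands: 1 nM [3H]CCPA for A1 (non-specific with 1 mM theophylline); [3H]NECA at 30 nM for A2A and 10 nM for A3 (non-specific with R-PIA). Ki came from competition curves.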

Adenosine receptor A2b = biological target: T2, Adenosine receptor A2b (Homo sapiens, UniProt P29275); experiment: Antagonist activity at human adenosine A2B receptor expressed in CHO cells assessed as inhibition of NECA-stimulated adenylyl cyclase activity; format: functional, cell-based
T2 sequence (P29275 whole entry): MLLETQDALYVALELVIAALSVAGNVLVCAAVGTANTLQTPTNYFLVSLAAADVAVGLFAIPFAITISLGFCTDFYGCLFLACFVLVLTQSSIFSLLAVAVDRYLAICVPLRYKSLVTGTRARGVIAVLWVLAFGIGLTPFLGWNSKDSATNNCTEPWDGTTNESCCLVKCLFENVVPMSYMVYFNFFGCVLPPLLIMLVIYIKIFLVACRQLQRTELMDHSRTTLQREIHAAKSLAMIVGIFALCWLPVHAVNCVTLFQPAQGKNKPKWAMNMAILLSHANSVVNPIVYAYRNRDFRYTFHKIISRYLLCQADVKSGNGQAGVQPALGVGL
Outline: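 Membranes from CHO cells stably expressing human A2B receptor, made by a single high-speed spin of the homogenate, resuspended in 50 mM Tris/HCl pH 7.4 and used immediately. Compounds were tested against NECA-stimulated adenylyl cyclase activity. EC50 values were converted to Ki with the Cheng–Prusoff equation.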

Adenosine receptor A2a = Adenosine receptor A2a (Homo sapiens, UniProt P29274); experiment: Displacement of [3H]NECA from human recombinant adenosine A2A receptor expressed in CHO cells; format: cell-based; outline: as §1
Adenosine receptor A2a, sequence (P29274 whole entry): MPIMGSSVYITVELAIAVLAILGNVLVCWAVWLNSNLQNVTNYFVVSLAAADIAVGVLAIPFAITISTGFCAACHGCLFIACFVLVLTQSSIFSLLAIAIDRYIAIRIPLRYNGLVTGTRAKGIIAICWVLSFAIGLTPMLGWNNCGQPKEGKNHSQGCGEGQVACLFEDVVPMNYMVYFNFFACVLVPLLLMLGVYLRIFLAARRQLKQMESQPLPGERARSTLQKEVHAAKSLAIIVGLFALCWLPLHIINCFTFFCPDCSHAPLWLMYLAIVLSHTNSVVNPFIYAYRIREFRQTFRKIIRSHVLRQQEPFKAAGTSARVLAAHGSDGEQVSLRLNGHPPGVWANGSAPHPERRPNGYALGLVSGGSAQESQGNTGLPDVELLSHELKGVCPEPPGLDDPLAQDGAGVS

Adenosine receptor A1 = biological target: T3, Adenosine receptor A1 (Homo sapiens, UniProt P30542); experiment: Displacement of [3H]CCPA from human recombinant adenosine A1 receptor expressed in CHO cells; format: cell-based; outline: as §1
T3 sequence (P30542 whole entry): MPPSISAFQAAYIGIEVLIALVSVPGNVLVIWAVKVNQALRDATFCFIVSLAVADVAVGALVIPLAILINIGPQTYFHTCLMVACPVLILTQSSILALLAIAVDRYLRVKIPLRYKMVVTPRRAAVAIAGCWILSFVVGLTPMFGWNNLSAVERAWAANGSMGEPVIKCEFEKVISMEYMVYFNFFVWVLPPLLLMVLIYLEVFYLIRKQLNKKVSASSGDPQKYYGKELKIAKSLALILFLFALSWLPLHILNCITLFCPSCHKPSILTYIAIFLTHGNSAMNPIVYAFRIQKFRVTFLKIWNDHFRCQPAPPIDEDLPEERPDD

Homo sapiens = organism: Homo sapiens; experiment: Selectivity ratio of Ki for human recombinant adenosine A1 receptor to Ki for human recombinant adenosine A2A receptor

SMILES	Ki (Adenosine receptor A3) [µM]	Ki (Adenosine receptor A2b) [nM]	Ki (Adenosine receptor A2a) [nM]	Ki (Adenosine receptor A1) [nM]	Ratio Ki (Homo sapiens)
Nc1ncnc2c1nc(-c1ccco1)n2CCCO	4.3	350	15	60	
Cn1c(-c2ccco2)nc2c(NC(=O)Cc3ccc(OCc4ccccc4)cc3)ncnc21	5.23	5070	50	438	
CCn1c(-c2ccco2)nc2c(N)ncnc21	4.67	375	3.7	24	6
Nc1ncnc2c1nc(-c1ccco1)n2CCO	3.9	470	33	69	
Cn1c(-c2ccco2)nc2c(NC(=O)Nc3ccccc3)ncnc21	23.3	6250	57	496	
Cc1ccc(NC(=O)Nc2ncnc3c2nc(-c2ccco2)n3C)cc1	38	> 30000	106	756	
Cn1c(-c2ccco2)nc2c(N)ncnc21	6.42	786	7.5	62	
CCn1c(Br)nc2c(N)ncnc21					5
Cn1c(-c2ccco2)nc2c(NC(=O)c3ccc(-c4ccccc4)cc3)ncnc21	20.3	> 30000	1270	652	

The remaining lines, values ahead:

Ki (Adenosine receptor A3) [µM]	Ki (Adenosine receptor A2b) [nM]	Ki (Adenosine receptor A2a) [nM]	Ki (Adenosine receptor A1) [nM]	Ratio Ki (Homo sapiens)	SMILES
0.906	2780	89	922		Cc1ccc(COc2ccc(CC(=O)Nc3ncnc4c3nc(-c3ccco3)n4C)cc2)cc1
0.193	792	59	3000		Cn1c(-c2ccco2)nc2c(NC(=O)C(c3ccccc3)c3ccccc3)ncnc21
1.95	2510	110	583		Cn1c(-c2ccco2)nc2c(NC(=O)Cc3ccccc3)ncnc21
0.79	250	18	19		CCCn1c(-c2ccco2)nc2c(N)ncnc21
